Experimental findings from ChEMBL document CHEMBL3259739, “Synthesis and structure-activity relationship of trisubstituted thiazoles as Cdc7 kinase inhibitors” (Eur J Med Chem, 2014) are described below.

For assay [1], the target named is T1, Serine/threonine-protein kinase D2 (Homo sapiens) (UniProt Q9BZL6).
T1 sequence (whole entry): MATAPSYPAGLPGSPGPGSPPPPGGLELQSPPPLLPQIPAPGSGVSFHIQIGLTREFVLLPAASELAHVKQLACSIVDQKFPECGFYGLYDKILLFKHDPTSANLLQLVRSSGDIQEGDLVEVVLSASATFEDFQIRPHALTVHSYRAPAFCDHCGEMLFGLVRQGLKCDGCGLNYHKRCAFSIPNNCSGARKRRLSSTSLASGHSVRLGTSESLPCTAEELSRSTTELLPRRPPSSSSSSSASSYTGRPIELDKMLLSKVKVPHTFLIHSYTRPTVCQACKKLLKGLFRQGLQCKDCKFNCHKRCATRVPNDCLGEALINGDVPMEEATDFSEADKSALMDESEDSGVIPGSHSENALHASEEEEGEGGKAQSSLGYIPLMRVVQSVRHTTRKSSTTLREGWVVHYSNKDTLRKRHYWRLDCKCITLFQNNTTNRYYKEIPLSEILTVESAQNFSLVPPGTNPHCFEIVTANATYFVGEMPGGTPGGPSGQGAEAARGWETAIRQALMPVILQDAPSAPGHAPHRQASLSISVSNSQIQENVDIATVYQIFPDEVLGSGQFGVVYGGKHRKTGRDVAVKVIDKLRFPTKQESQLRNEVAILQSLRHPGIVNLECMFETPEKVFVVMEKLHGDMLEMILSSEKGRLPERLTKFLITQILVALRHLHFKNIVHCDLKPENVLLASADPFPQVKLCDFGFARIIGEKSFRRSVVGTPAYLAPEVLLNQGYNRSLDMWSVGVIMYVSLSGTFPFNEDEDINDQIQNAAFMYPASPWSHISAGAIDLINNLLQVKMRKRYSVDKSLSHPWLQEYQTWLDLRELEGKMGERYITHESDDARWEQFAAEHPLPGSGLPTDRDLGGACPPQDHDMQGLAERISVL
Put plainly: Inhibition of PRKD2 (unknown origin) at 1 uM relative to control. To be noted: values are per cent of control. An outline of the steps:
(§1)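 KinomeSCAN competitive binding panel of 100 kinases; compounds tested at 1 µM in duplicate; read-out is percent […] control.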

Assay [2] addresses T2, Mitogen-activated protein kinase 12 (Homo sapiens) (UniProt P53778).
T2 sequence (whole entry): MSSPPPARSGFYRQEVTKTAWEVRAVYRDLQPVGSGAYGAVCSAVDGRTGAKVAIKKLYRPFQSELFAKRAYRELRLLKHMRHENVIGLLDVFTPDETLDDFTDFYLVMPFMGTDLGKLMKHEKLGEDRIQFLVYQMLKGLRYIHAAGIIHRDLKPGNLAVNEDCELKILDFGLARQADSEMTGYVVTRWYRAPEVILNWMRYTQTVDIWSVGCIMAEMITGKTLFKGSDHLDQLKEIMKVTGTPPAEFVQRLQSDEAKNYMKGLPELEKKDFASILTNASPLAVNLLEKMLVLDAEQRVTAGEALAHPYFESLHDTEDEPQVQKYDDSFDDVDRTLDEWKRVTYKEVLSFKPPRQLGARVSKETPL
In words: Inhibition of p38-gamma (unknown origin) at 1 uM relative to control; values are per cent of control.

Assay [3] has as its target Serine/threonine-protein kinase 32B (Homo sapiens) (UniProt Q9NY57). Put plainly: Inhibition of YANK2 (unknown origin) at 1 uM relative to control. The conditions noted are these: values are per cent of control. An outline of the steps: as §1
The target of assay [4] is Ribosomal protein S6 kinase alpha-5 (Homo sapiens) (UniProt O75582). In words: Inhibition of RPS6KA5 (unknown origin) at 1 uM relative to control. The conditions noted are these: values are per cent of control.
Ribosomal protein S6 kinase alpha-5 (Homo sapiens), sequence (O75582 whole entry, looked up): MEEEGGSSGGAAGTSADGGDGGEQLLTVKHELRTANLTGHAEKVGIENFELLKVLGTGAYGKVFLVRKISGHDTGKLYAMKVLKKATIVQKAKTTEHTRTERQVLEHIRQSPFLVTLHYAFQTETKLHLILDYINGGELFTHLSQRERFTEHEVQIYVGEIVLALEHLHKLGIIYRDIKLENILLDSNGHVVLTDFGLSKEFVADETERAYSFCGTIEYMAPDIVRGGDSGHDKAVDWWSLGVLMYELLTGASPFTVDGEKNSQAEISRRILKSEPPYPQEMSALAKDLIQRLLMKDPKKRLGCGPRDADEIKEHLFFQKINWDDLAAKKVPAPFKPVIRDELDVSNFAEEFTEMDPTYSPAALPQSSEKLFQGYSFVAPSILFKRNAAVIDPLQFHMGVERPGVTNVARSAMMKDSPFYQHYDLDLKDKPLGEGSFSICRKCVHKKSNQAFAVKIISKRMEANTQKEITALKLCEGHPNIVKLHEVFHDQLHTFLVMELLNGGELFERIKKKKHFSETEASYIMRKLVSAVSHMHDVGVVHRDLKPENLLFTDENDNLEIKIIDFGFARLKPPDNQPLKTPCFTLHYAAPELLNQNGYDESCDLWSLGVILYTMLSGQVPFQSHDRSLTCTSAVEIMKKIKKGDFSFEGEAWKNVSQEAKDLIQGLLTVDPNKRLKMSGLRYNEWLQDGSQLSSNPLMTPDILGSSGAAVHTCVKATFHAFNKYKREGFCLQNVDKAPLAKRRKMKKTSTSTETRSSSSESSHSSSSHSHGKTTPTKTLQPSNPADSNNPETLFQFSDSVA
Assay [5] concerns the target Platelet-derived growth factor receptor beta (Homo sapiens) (UniProt P09619). Put plainly: Inhibition of PDGFRB (unknown origin) at 1 uM relative to control. To be noted: values are per cent of control. In short, it runs like this:
as §1

Assay [6] deals with T3, Protein kinase C epsilon type (Homo sapiens) (UniProt Q02156).
T3 sequence (whole entry): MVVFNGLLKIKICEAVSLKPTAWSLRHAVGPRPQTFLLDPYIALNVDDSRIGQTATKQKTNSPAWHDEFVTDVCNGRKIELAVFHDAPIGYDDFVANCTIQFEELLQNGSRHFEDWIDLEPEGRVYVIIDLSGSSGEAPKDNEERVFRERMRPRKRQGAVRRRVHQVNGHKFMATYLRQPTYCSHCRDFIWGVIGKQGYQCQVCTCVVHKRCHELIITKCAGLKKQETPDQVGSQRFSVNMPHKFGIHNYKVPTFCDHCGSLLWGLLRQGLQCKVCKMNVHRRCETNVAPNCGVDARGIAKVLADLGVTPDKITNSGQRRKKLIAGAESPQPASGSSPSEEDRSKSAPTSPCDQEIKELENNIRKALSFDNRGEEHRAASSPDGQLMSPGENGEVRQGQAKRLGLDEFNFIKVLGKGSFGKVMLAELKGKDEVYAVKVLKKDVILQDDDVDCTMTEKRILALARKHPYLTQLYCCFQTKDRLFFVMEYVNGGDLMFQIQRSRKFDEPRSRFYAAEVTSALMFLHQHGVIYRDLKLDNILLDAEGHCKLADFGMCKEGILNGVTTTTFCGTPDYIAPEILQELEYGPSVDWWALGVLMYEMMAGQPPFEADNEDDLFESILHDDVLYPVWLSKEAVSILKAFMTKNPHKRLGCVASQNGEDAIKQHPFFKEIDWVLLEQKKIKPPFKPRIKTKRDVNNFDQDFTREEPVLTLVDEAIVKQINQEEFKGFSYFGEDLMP
Put plainly: Inhibition of PRKCE (unknown origin) at 1 uM relative to control. To be noted: values are per cent of control. In short, it runs like this: as §1

For assay [7], the target named is CDC7/DBF4 (Cell division cycle 7-related protein kinase/Activator of S phase kinase) (Homo sapiens, UniProt O00311). Put plainly: Inhibition of Cdc7/Dbf4 (unknown origin)-mediated phosphorylation of MCM2 by protein-A luminescent proximity homogenous assay. Type of assay: protein-complex assay.
CDC7/DBF4 (Cell division cycle 7-related protein kinase/Activator of S phase kinase), sequence (Q9UBU7 whole entry): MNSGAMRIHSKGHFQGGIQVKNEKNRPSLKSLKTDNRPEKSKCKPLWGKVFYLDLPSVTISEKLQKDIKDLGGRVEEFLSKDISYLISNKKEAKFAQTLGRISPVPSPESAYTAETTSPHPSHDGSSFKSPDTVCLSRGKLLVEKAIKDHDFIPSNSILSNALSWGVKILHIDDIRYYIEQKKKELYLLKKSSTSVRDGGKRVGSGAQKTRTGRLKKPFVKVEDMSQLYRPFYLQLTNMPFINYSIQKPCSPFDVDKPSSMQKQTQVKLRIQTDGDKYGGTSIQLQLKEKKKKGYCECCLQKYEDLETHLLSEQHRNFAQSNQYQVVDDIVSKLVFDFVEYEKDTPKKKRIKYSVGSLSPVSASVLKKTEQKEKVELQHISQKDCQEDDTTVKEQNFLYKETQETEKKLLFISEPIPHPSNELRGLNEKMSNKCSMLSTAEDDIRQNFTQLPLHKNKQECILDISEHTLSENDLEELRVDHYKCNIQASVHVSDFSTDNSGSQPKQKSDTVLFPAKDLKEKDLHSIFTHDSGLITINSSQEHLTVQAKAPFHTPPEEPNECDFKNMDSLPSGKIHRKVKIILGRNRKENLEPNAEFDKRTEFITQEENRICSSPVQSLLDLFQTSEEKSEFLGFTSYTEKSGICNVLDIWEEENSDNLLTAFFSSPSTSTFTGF
CDC7/DBF4 (Cell division cycle 7-related protein kinase/Activator of S phase kinase), sequence (O00311 whole entry): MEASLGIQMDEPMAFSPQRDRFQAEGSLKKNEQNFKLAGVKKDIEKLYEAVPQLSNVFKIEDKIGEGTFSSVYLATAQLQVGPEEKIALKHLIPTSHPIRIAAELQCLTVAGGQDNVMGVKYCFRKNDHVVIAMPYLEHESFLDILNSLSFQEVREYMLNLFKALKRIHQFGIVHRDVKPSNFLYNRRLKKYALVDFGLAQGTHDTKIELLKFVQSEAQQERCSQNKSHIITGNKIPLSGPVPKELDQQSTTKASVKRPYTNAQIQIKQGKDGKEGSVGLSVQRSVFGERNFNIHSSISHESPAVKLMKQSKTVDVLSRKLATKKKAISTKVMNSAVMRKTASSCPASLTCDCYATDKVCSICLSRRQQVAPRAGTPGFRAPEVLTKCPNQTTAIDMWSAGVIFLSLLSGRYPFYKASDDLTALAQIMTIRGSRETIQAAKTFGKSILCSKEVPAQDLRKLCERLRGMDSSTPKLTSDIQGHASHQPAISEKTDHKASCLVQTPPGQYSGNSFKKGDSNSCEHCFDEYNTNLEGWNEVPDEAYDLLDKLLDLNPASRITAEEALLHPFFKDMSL

Platelet-derived growth factor receptor beta (Homo sapiens), sequence (P09619 whole entry): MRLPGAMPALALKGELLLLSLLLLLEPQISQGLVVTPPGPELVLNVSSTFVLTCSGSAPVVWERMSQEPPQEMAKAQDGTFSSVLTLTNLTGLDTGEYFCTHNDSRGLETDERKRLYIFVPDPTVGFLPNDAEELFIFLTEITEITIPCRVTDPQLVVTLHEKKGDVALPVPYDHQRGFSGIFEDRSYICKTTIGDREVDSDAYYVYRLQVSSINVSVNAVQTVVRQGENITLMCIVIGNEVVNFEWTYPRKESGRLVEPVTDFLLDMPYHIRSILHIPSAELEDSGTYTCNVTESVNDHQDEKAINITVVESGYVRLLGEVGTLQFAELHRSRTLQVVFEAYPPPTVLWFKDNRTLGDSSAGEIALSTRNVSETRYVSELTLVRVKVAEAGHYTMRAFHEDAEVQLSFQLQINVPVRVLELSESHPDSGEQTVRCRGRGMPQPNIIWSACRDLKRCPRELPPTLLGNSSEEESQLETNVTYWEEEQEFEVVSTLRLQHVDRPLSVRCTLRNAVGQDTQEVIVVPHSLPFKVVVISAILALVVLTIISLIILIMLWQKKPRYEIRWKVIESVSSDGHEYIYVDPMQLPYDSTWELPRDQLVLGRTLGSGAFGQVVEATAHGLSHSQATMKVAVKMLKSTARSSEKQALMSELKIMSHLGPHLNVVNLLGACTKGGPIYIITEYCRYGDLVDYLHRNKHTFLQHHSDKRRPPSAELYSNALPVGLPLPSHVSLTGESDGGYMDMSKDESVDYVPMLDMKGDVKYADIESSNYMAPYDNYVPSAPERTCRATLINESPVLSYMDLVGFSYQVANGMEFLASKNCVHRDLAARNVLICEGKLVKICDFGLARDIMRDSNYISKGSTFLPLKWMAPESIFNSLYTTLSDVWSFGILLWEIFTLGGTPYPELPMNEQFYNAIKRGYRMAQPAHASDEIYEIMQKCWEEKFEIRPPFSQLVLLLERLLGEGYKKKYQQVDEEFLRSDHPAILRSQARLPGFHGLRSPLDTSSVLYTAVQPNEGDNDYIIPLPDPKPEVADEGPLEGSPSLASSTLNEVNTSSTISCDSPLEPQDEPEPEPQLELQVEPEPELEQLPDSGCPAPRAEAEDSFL
Serine/threonine-protein kinase 32B (Homo sapiens), sequence (Q9NY57 whole entry): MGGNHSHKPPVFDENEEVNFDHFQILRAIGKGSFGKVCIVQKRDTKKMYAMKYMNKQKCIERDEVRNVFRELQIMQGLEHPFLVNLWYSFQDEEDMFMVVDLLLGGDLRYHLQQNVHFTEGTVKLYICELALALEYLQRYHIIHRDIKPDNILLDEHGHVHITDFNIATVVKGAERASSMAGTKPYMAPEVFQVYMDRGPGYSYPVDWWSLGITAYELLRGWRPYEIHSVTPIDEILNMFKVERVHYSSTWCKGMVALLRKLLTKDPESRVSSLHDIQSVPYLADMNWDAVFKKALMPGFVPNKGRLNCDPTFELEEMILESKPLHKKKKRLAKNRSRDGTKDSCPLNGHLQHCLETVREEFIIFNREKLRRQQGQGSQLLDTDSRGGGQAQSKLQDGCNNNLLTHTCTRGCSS

Regarding `CCOC(=O)c1sc(-c2ccncc2)nc1O`, the residual binding, % of control in assay [1] is 99%; in assay [3], 82%; in assay [4], 100%; in assay [5], 89%; in assay [6] it was 100%. Besides, in assay [2], the residual activity came out at 100%. In assay [7], the IC50 worked out at 323 nM.
Turning to `NC(=O)c1sc(-c2ccnc(N)n2)nc1-c1ccc(Cl)cc1Cl`, the residual binding, % of control was found to be 92% in assay [1]; 100% in assay [3]; 100% in assay [4]; 52% in assay [5]; 73% in assay [6]. The compound also displayed a residual activity in assay [2] of 65%. Further, the IC50 in assay [7] is 3.77 nM.
As to `COc1ccc(-c2nc(-c3ccnc(N)n3)sc2C(N)=O)c(Cl)c1`, the residual binding, % of control was found to be 77% in assay [1]; 88% in assay [3]; 100% in assay [4]; 62% in assay [5]; 100% in assay [6]. The compound also showed a residual activity in assay [2] of 91%. Also, half-maximal inhibition in assay [7] (IC50) was put at 6.81 nM.
